ChEMBL document CHEMBL4130545, “Lupane-Type Triterpenes of Phoradendron vernicosum” (J Nat Prod, 2017)

Columns and labels:
HeLa [1] = test: Cytotoxic activity in human HeLa cells by sulforhodamine B assay; type: functional
Method in brief: (§1)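 Cell lines grown in D-MEM with 10% (v/v) FBS, 100 U/mL penicillin G and 100 μg/mL streptomycin at 37 °C, 5% CO2, 95% humidity. Cytotoxicity was measured by the Skehan method. CC50 was taken as the concentration that reduces cell growth by 50%. Docetaxel served as positive control, and each test was run in triplicate.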

SiHa [2] = test: Cytotoxic activity in human SiHa cells by sulforhodamine B assay; type: functional; method in brief: as §1
MCF7 [3] = test: Cytotoxic activity in human MCF7 cells by sulforhodamine B assay; type: functional; method in brief: as §1
MDA-MB-231 [4] = test: Cytotoxic activity in human MDA-MB-231 cells by sulforhodamine B assay; type: functional; method in brief: as §1
DU-145 [5] = test: Cytotoxic activity in human DU145 cells by sulforhodamine B assay; type: functional; method in brief: as §1
KB [6] = test: Cytotoxic activity in human KB cells by sulforhodamine B assay; type: functional; method in brief: as §1
HEp-2 [7] = test: Cytotoxic activity in human Hep2 cells by sulforhodamine B assay; type: functional; method in brief: as §1
[8] = Cytotoxic activity in African green monkey Vero cells by sulforhodamine B assay; type: cell-based; conditions: chlorocebus sabaeus
Method in brief: (§2)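 Cells grown in D-MEM with 10% (v/v) FBS, 100 U/mL penicillin G and 100 μg/mL streptomycin, at 37 °C under 5% CO2 and 95% humidity. Cytotoxic and antiproliferative effects were measured by the sulforhodamine B method of Skehan et al. CC50 (cytotoxic) or IC50 (antiproliferative) is the concentration giving 50% growth reduction. Docetaxel was the positive control. Triplicate tests.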

[9] = Cytotoxic activity in HEK293 cells by sulforhodamine B assay; type: cell-based; conditions: human; method in brief: as §2
[10] = Selectivity index, ratio of cytotoxic CC50 for African green monkey Vero cells to cytotoxic CC50 for human HeLa cells; type: toxicity; conditions: Vero cells versus HeLa cells, read-out: Selectivity Index
Method in brief: (§3)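 Selectivity index for harmfulness to normal cells: the normal-cell (Vero or HEK293) CC50 or IC50 over the cancer-cell value from the same assay type. Each value is from sulforhodamine B growth-reduction tests done in triplicate in D-MEM/10% FBS at 37 °C, 5% CO2.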

[11] = Selectivity index, ratio of cytotoxic CC50 for African green monkey Vero cells to cytotoxic CC50 for human SiHa cells; type: toxicity; conditions: Vero cells versus SiHa cells, read-out: Selectivity Index; method in brief: as §3
[12] = Selectivity index, ratio of cytotoxic CC50 for African green monkey Vero cells to cytotoxic CC50 for human MCF7 cells; type: toxicity; conditions: Vero cells versus MCF7 cells, read-out: Selectivity Index; method in brief: as §3
[13] = Selectivity index, ratio of cytotoxic CC50 for African green monkey Vero cells to cytotoxic CC50 for human MDA-MB-231 cells; type: toxicity; conditions: Vero cells versus MDA-MB-231 cells, read-out: Selectivity Index; method in brief: as §3
[14] = Selectivity index, ratio of cytotoxic CC50 for African green monkey Vero cells to cytotoxic CC50 for human KB cells; type: toxicity; conditions: Vero cells versus KB cells, read-out: Selectivity Index; method in brief: as §3
[15] = Selectivity index, ratio of cytotoxic CC50 for African green monkey Vero cells to cytotoxic CC50 for human Hep2 cells; type: toxicity; conditions: Vero cells versus Hep2 cells, read-out: Selectivity Index
[16] = Selectivity index, ratio of cytotoxic CC50 for HEK293 cells to cytotoxic CC50 for human HeLa cells; type: toxicity; conditions: HEK293 cells versus HeLa cells, read-out: Selectivity Index; method in brief: as §3
[17] = Selectivity index, ratio of cytotoxic CC50 for HEK293 cells to cytotoxic CC50 for human SiHa cells; type: toxicity; conditions: HEK293 cells versus SiHa cells, read-out: Selectivity Index; method in brief: as §3
[18] = Selectivity index, ratio of cytotoxic CC50 for HEK293 cells to cytotoxic CC50 for human MCF7 cells; type: toxicity; conditions: HEK293 cells versus MCF7 cells, read-out: Selectivity Index; method in brief: as §3
[19] = Selectivity index, ratio of cytotoxic CC50 for HEK293 cells to cytotoxic CC50 for human MDA-MB-231 cells; type: toxicity; conditions: HEK293 cells versus MDA-MB-231 cells, read-out: Selectivity Index; method in brief: as §3
[20] = Selectivity index, ratio of cytotoxic CC50 for HEK293 cells to cytotoxic CC50 for human KB cells; type: toxicity; conditions: HEK293 cells versus KB cells, read-out: Selectivity Index; method in brief: as §3
[21] = Selectivity index, ratio of cytotoxic CC50 for HEK293 cells to cytotoxic CC50 for human Hep2 cells; type: toxicity; conditions: HEK293 cells versus Hep2 cells, read-out: Selectivity Index; method in brief: as §3
HeLa [22] = test: Antiproliferative activity in human HeLa cells by sulforhodamine B assay; type: functional, cell-based; method in brief: as §2
SiHa [23] = test: Antiproliferative activity in human SiHa cells by sulforhodamine B assay; type: functional, cell-based; method in brief: as §2
MCF7 [24] = test: Antiproliferative activity in human MCF7 cells by sulforhodamine B assay; type: functional, cell-based; method in brief: as §2
MDA-MB-231 [25] = test: Antiproliferative activity in human MDA-MB-231 cells by sulforhodamine B assay; type: functional, cell-based; method in brief: as §2
DU-145 [26] = test: Antiproliferative activity in human DU145 cells by sulforhodamine B assay; type: functional, cell-based; method in brief: as §2
KB [27] = test: Antiproliferative activity in human KB cells by sulforhodamine B assay; type: functional, cell-based; method in brief: as §2
HEp-2 [28] = test: Antiproliferative activity in human Hep2 cells by sulforhodamine B assay; type: functional, cell-based; method in brief: as §2
Vero = test: Antiproliferative activity in African green monkey Vero cells by sulforhodamine B assay; type: cell-based; conditions: Chlorocebus sabaeus; method in brief: as §2
HEK293 = test: Antiproliferative activity in HEK293 cells by sulforhodamine B assay; type: cell-based; conditions: Homo sapiens; method in brief: as §2
[29] = Selectivity index, ratio of antiproliferative IC50 for African green monkey Vero cells to antiproliferative IC50 for human HeLa cells; type: toxicity; conditions: Vero cells versus HeLa cells, read-out: Ratio IC50; method in brief: as §3
[30] = Selectivity index, ratio of antiproliferative IC50 for African green monkey Vero cells to antiproliferative IC50 for human SiHa cells; type: toxicity; conditions: Vero cells versus SiHa cells, read-out: Ratio IC50; method in brief: as §3
[31] = Selectivity index, ratio of antiproliferative IC50 for African green monkey Vero cells to antiproliferative IC50 for human MCF7 cells; type: toxicity; conditions: Vero cells versus MCF7 cells, read-out: Ratio IC50; method in brief: as §3
[32] = Selectivity index, ratio of antiproliferative IC50 for African green monkey Vero cells to antiproliferative IC50 for human KB cells; type: toxicity; conditions: Vero cells versus KB cells, read-out: Ratio IC50; method in brief: as §3
[33] = Selectivity index, ratio of antiproliferative IC50 for HEK293 cells to antiproliferative IC50 for human HeLa cells; type: toxicity; conditions: HEK293 cells versus HeLa cells, read-out: Ratio IC50; method in brief: as §3
[34] = Selectivity index, ratio of antiproliferative IC50 for HEK293 cells to antiproliferative IC50 for human SiHa cells; type: toxicity; conditions: HEK293 cells versus SiHa cells, read-out: Ratio IC50; method in brief: as §3
[35] = Selectivity index, ratio of antiproliferative IC50 for HEK293 cells to antiproliferative IC50 for human MCF7 cells; type: toxicity; conditions: HEK293 cells versus MCF7 cells, read-out: Ratio IC50; method in brief: as §3
[36] = Selectivity index, ratio of antiproliferative IC50 for HEK293 cells to antiproliferative IC50 for human KB cells; type: toxicity; conditions: HEK293 cells versus KB cells, read-out: Ratio IC50; method in brief: as §3
[37] = Selectivity index, ratio of cytotoxic CC50 for African green monkey Vero cells to cytotoxic CC50 for human DU145 cells; type: toxicity; conditions: Vero cells versus DU145 cells, read-out: Selectivity Index; method in brief: as §3
[38] = Selectivity index, ratio of cytotoxic CC50 for HEK293 cells to cytotoxic CC50 for human DU145 cells; type: toxicity; conditions: HEK293 cells versus DU145 cells, read-out: Selectivity Index
[39] = Selectivity index, ratio of antiproliferative IC50 for African green monkey Vero cells to antiproliferative IC50 for human MDA-MB-231 cells; type: toxicity; conditions: Vero cells versus MDA-MB-231 cells, read-out: Ratio IC50
[40] = Selectivity index, ratio of antiproliferative IC50 for African green monkey Vero cells to antiproliferative IC50 for human DU145 cells; type: toxicity; conditions: Vero cells versus DU145 cells, read-out: Ratio IC50
[41] = Selectivity index, ratio of antiproliferative IC50 for African green monkey Vero cells to antiproliferative IC50 for human Hep2 cells; type: toxicity; conditions: Vero cells versus Hep2 cells, read-out: Ratio IC50; method in brief: as §3
[42] = Selectivity index, ratio of antiproliferative IC50 for HEK293 cells to antiproliferative IC50 for human MDA-MB-231 cells; type: toxicity; conditions: HEK293 cells versus MDA-MB-231 cells, read-out: Ratio IC50
[43] = Selectivity index, ratio of antiproliferative IC50 for HEK293 cells to antiproliferative IC50 for human DU145 cells; type: toxicity; conditions: HEK293 cells versus DU145 cells, read-out: Ratio IC50
[44] = Selectivity index, ratio of antiproliferative IC50 for HEK293 cells to antiproliferative IC50 for human Hep2 cells; type: toxicity; conditions: HEK293 cells versus Hep2 cells, read-out: Ratio IC50

For `C=C(C)[C@@H]1CC[C@]2(C(=O)O)CC[C@]3(C)[C@H](CC[C@@H]4[C@@]5(C)CC[C@H](O)C(C)(C)[C@@H]5CC[C@]43C)[C@@H]12` [BETULINIC ACID], the CC50 (HeLa [1]) was 32.6 µM, the CC50 (SiHa [2]) was 28.9 µM and the CC50 (MCF7 [3]) was 49.6 µM. For the same compound, the CC50 (MDA-MB-231 [4]) was 94.3 µM, the CC50 (DU-145 [5]) was over 500000 nM and the CC50 (KB [6]) was 15.6 µM. For the same compound, the CC50 (HEp-2 [7]) was 48.2 µM, the CC50 [8] was 38.1 µM and the CC50 [9] was 80 µM. The selectivity ratio [10] was 1.6, the selectivity ratio [11] was 13 and the selectivity ratio [12] was 0.7. The selectivity ratio [13] was 0.4, the selectivity ratio [14] was 2.4 and the selectivity ratio [15] was 1.3. It also gave a selectivity ratio [16] of 2.5, a selectivity ratio [17] of 2.8 and a selectivity ratio [18] of 1.6. It also gave a selectivity ratio [19] of 0.8, a selectivity ratio [20] of 5.1 and a selectivity ratio [21] of 1.6. It also gave an IC50 (HeLa [22]) of 47.6 µM, an IC50 (SiHa [23]) of 70.1 µM and an IC50 (MCF7 [24]) of 56.3 µM. The IC50 (MDA-MB-231 [25]) was over 500000 nM, the IC50 (DU-145 [26]) was over 500000 nM and the IC50 (KB [27]) was 28.1 µM. It also gave an IC50 (HEp-2 [28]) of over 500000 nM, an IC50 (Vero) of 72.1 µM and an IC50 (HEK293) of 336 µM. For the same compound, the selectivity ratio [29] was 1.5, the selectivity ratio [30] was 1 and the selectivity ratio [31] was 1.3. It also gave a selectivity ratio [32] of 2.6, a selectivity ratio [33] of 7 and a selectivity ratio [34] of 4.8. For the same compound, the selectivity ratio [35] was 6 and the selectivity ratio [36] was 12.

For `CC(=O)O[C@@]12CO[C@@H]1C[C@H](O)[C@@]1(C)C(=O)[C@H](O)C3=C(C)[C@@H](OC(=O)[C@H](O)[C@@H](NC(=O)OC(C)(C)C)c4ccccc4)C[C@@](O)([C@@H](OC(=O)c4ccccc4)[C@H]21)C3(C)C` [DOCETAXEL ANHYDROUS], the CC50 (HeLa [1]) was 0.09 µM, the CC50 (SiHa [2]) was 0.22 µM and the CC50 (MCF7 [3]) was 0.01 µM. It also gave a CC50 (MDA-MB-231 [4]) of 0.19 µM, a CC50 (DU-145 [5]) of 810 nM and a CC50 (KB [6]) of 0.18 µM. For the same compound, the CC50 (HEp-2 [7]) was 0.06 µM, the CC50 [8] was 1.3 µM and the CC50 [9] was 1.6 µM. The selectivity ratio [10] was 14.4, the selectivity ratio [11] was 5.9 and the selectivity ratio [12] was 130. It also gave a selectivity ratio [13] of 6.8, a selectivity ratio [37] of 1.6 and a selectivity ratio [14] of 7.2. The selectivity ratio [15] was 21.6, the selectivity ratio [16] was 17.7 and the selectivity ratio [17] was 7.3. For the same compound, the selectivity ratio [18] was 160, the selectivity ratio [19] was 8.4 and the selectivity ratio [38] was 2. The selectivity ratio [20] was 8.8, the selectivity ratio [21] was 26.6 and the IC50 (HeLa [22]) was 0.07 µM. For the same compound, the IC50 (SiHa [23]) was 0.09 µM, the IC50 (MCF7 [24]) was 0.01 µM and the IC50 (MDA-MB-231 [25]) was 70 nM. The IC50 (DU-145 [26]) was 10 nM, the IC50 (KB [27]) was 0.05 µM and the IC50 (HEp-2 [28]) was 60 nM. The IC50 (Vero) was 0.13 µM, the IC50 (HEK293) was 0.11 µM and the selectivity ratio [29] was 1.9. For the same compound, the selectivity ratio [30] was 1.4, the selectivity ratio [31] was 13 and the selectivity ratio [39] was 1.9. It also gave a selectivity ratio [40] of 13, a selectivity ratio [32] of 2.6 and a selectivity ratio [41] of 2.2. For the same compound, the selectivity ratio [33] was 1.6, the selectivity ratio [34] was 1.2 and the selectivity ratio [35] was 11. For the same compound, the selectivity ratio [42] was 1.6, the selectivity ratio [43] was 11 and the selectivity ratio [36] was 2.2. For the same compound, the selectivity ratio [44] was 1.8.
